RGS4 pot: RGS4 potentiation or activation; 310,000 compounds, 0.92% hits; B-score at 10 µM; HEK293 M3R/inducible RGS4, carbachol calcium flux Fluo4; stronger effect = lower value;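 active means B-score of the integrated calcium signal more than 4 SD below the library mean, with starting fluorescence not abnormally high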;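 further: negative B-score means reduced calcium response which marks RGS4 activation or potentiation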
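test system = HEK293 cells with stable M3R and inducible RGS4 | schedule = recording 10 s baseline at 1 Hz, 100 s post-agonist | technique = Fluo4-AM (2 µM) calcium-flux fluorescence, kinetic read | measure = Agonist-evoked peak-minus-minimum fluorescence over baseline, integrated ratio, B score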
MrgX1 agonist: agonists of human MrgX1 receptor. B-score at 10 µM. AID 588627. MrgX1-HEK293 cells, Fluo-4 calcium fluorescence, agonist mode; stronger effect = higher value. 310,000 compounds, 0.44% hits. Q96LB2;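 active means calcium response B-score plate-corrected fluorescence ratio at least 3 library SD, with starting fluorescence B-score inside 5 SD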
Target sequence (Q96LB2 whole entry, looked up): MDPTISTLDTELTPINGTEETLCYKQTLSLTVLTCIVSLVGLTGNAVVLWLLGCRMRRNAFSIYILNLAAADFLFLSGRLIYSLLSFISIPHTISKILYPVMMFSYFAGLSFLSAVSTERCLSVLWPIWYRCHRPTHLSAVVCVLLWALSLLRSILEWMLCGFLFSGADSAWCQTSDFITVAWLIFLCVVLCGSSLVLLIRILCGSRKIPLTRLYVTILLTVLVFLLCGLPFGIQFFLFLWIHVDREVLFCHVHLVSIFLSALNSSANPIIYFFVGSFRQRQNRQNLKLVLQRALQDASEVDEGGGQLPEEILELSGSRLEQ
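Test system: HEK293 cells stably expressing human MrgX1 receptor; Input: fifteen thousand cells per well; Dosing: compound delivered in addition one of three; Schedule: overnight seeding, then 1 h dark dye loading; Technique: Fluo-4 NW calcium fluorescence; Measure: B-scored fluorescence response ratio; Controls: positive and negative controls per plate.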
MrgX1 allo act: human MrgX1 positive allosteric modulation, primary screen; MrgX1-HEK293, Fluo-4 calcium flux, FDSS; stronger effect = higher value; 310,000 compounds, 0.63% hits; Q96LB2; B-score at 10 µM;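 active means plate-corrected calcium response at least 3 library SD above typical, normal starting fluorescence, not activating the receptor alone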;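 further: compound read alongside a low EC10 to EC30 dose of BAM8-22 agonist; peak minus trough fluorescence over baseline measured at the second addition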
RGS4 inh: inhibitors of human RGS4; 310,000 compounds, 0.45% hits; P49798; HEK293 M3R/RGS4 inducible, Fluo-4 calcium flux; stronger effect = higher value; triggered by carbachol at its EC20; B-score at 10 µM;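 active means B-score, a plate-corrected calcium signal, over three deviations above library mean, with baseline fluorescence within five deviations of library mean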;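 further: RGS4 expression induced by doxycycline in cells with stable M3 receptor; B-score is computed from the integrated fluorescence ratio over baseline after carbachol; higher B-score means a larger calcium signal and so more RGS4 inhibition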
Target sequence (P49798 whole entry, looked up): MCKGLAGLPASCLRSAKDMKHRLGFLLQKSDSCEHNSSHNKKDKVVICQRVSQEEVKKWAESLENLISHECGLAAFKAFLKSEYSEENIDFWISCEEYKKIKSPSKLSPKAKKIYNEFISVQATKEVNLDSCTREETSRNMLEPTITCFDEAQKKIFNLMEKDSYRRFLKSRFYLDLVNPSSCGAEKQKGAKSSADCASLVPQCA
MrgX1 antag: antagonists of human MrgX1 receptor; MRGX1-HEK293 calcium flux, Fluo-4, BAM8-22 antagonism; stronger effect = lower value; B-score at 10 µM; 310,000 compounds, 1.3% hits; AID 588676;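 active means calcium-response B-score plate-corrected more than 3 library SD below zero, starting fluorescence within 5 deviations, no agonist response on first addition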;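 further: peak minus trough fluorescence over baseline after final BAM8-22 challenge near maximal dose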
MrgX1 PAM conf: confirmation of human MrgX1 receptor positive allosteric modulators | shares compounds with MrgX1 allo act | MrgX1-HEK293, Fluo-4 calcium fluorescence, FDSS | activation (ratio percentage), % at 10 µM | 1,200 compounds, 13% hits | AID 602413;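 active means ratio at least 3 SD above the weak peptide control, stable starting fluorescence, no direct agonism earlier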;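 further: compound followed by low BAM8-22 agonist challenge near EC20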
HEK293 Ca flux: activity in parental HEK293 cells lacking MrgX1. shares compounds with MrgX1 antag. Fluo-4 calcium fluorescence, FDSS. fluorescence ratio F(max-min)/F0 at 10 µM. 4,000 compounds, 2% hits;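 active means duplicate-averaged calcium fluorescence ratio at least three times the standard deviation of buffer wells, a nonspecific response in parental cells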
HEK293 Ca counter: counter-screen for MrgX1 allosteric activators: effect in parental HEK293 cells; AID 624114; shares compounds with MrgX1 antag; 4,000 compounds, 0.4% hits; parental HEK293 calcium flux, Fluo-4 fluorescence ratio; stronger effect = higher value; fluorescence ratio F(max-min)/F0 at 10 µM;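 active means calcium fluorescence ratio, averaged over duplicates, at least 3 SD of the buffer-well ratio, meaning a nonspecific response in receptor-free cells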;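 further: untransfected parental HEK293 lacking MrgX1 used as counterscreen for MrgX1 allosteric activators; fluorescence change taken during the second addition on a kinetic imager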
HEK293 Ca cntr2: activity in parental HEK293 cells lacking MrgX1 receptor. Fluo-4 calcium fluorescence (FDSS); stronger effect = higher value. 4,000 compounds, 8.7% hits. shares compounds with MrgX1 antag. fluorescence ratio F(max-min)/F0 at 10 µM. AID 624115;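 active means calcium fluorescence ratio at least three times the spread of buffer wells, meaning a non-specific response in parental cells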
Numbers without * were called inactive; i = inactive; nt = no result shown. A selection: hits, their analogues and other compounds. The true share with any hit is near 3.5%.

SMILES	RGS4 pot	MrgX1 agonist	MrgX1 allo act	RGS4 inh	MrgX1 antag	MrgX1 PAM conf	HEK293 Ca flux	HEK293 Ca counter	HEK293 Ca cntr2
CC(C)N(C(C)C)S(=O)(=O)c1ccc(N2CCc3ccccc3C2)nc1	-7.1*	i	8.37*	i	i	i	i	i	i
COc1ccc(N2CC(C(=O)Nc3cc(C)ccn3)CC2=O)cc1 (configuration not stated)	i	i	8.09*	i	i	i	i	i	i
C=C(C)CCC(C)N1CCC(n2nccc2NC(=O)CCCc2ccccc2)CC1 (configuration not stated)	i	i	i	i	i	nt	nt	nt	nt
CSc1ccc(CN(C)CC(=O)Nc2ccc(C)cc2Br)cc1	i	i	i	i	i	nt	nt	nt	nt
CCOC(=O)c1[nH]c2ccc(OC)cc2c1NC(=O)CN1CCc2ccccc2C1	i	i	8.12*	i	i	i	i	i	i
CCCn1c(SCC(=O)Nc2cccc(C)n2)nnc1C(C)C	i	i	8.24*	i	i	i	i	i	i
CN1CCN(CC#CCC(O)(c2ccccc2)c2ccccc2)CC1	i	i	i	i	i	nt	nt	nt	nt
CC1CCCN(C(=O)CSc2nnc(-c3c[nH]c4ccccc34)o2)C1 (configuration not stated)	i	i	9.51*	i	i	8.7%*	i	i	i
Cc1ccc(NC2=C(Cl)C(=O)OC2OC(=O)c2ccc(C)cc2)cc1 (configuration not stated)	i	i	8.58*	i	i	i	i	i	i
CCCCCN1CC(=O)N2C(C)c3[nH]c4ccccc4c3C[C@H]2C1=O (some centres not stated)	i	i	13.7*	i	i	i	i	i	i
COc1cc(Cl)ccc1OCc1cc(C(=O)NCc2cc(C(C)C)no2)no1	i	i	i	i	i	nt	nt	nt	nt
CCN(CC)CCNc1ncnc2c1[nH]c1ccc(OC)cc12	i	i	i	i	i	nt	nt	nt	nt
N#Cc1c(/N=C/C=C/c2ccccc2)sc2c1CCCC2	i	i	8*	i	i	i	i	i	i
COc1ccc(S(=O)(=O)N2CCOCC2)cc1NC(=O)CCc1nc2ccccc2c(=O)[nH]1	i	i	i	i	i	nt	nt	nt	nt
C=CCSc1nnc(-c2ccccc2N=Cc2c(C)[nH]n(-c3ccccc3)c2=O)c(=O)[nH]1	i	i	8.66*	i	i	i	i	i	i
CCOC(=O)c1c(C)[nH]c(C(=O)OCC(=O)Nc2cc(C)nn2-c2ccccc2)c1C	i	i	i	i	i	nt	nt	nt	nt
Cc1ccc(-n2ncc(-c3nn[nH]n3)c2N)cc1	i	i	i	i	i	nt	nt	nt	nt
COc1ccccc1/C(C)=N/NC(=S)NCc1ccccc1	i	i	i	i	i	nt	nt	nt	nt
CNc1nc2[nH]c(=O)c3c(c2s1)OC(N)=C(C#N)C3c1cccc(F)c1 (configuration not stated)	i	i	17.4*	i	i	i	i	i	i
COc1ccccc1N/C(N)=N/c1nc(C)cc(C)n1	i	i	i	i	i	nt	nt	nt	nt
Cc1c(-c2nc(N)nc(Nc3ccccc3)n2)oc2ccccc12	i	i	19.7*	i	i	i	i	i	i
Cc1ccc(-n2c(C)cc(C(=O)CSc3nncs3)c2C)cc1	i	i	7.04*	i	i	2.1%*	i	i	i
CCC(=O)Nc1ccc(C(=O)N/N=C/c2cc(Br)c(OC)cc2OC)cc1	i	i	i	i	i	nt	nt	nt	nt
CCC1C(=NO)C(CC)C(c2ccccc2)NC1c1ccccc1 (configuration not stated)	i	i	23.2*	i	i	i	i	i	i
COc1ccc(Br)cc1CN(C)C(=O)c1ccccc1OCc1c(C)noc1C	i	i	i	i	i	nt	nt	nt	nt
SMILES	RGS4 pot	MrgX1 agonist	MrgX1 allo act	RGS4 inh	MrgX1 antag	MrgX1 PAM conf	HEK293 Ca flux	HEK293 Ca counter	HEK293 Ca cntr2
CCN1CC2=C(OC(N)=C(C#N)C2c2cccs2)/C(=C/c2cccs2)C1 (configuration not stated)	i	i	8.24*	i	i	i	i	i	i
CC(=O)Nc1sc(/C(C#N)=C\c2cccc(Cl)c2)nc1-c1ccc(C)cc1	i	i	20*	i	i	i	0.0645*	i	58.7*
CCCCCCC1CC(CSC(=N)N)OC1=O (configuration not stated)	i	i	6.49*	i	i	i	i	i	i
S=C(NCCCN1CCOCC1)Nc1cccc(Cl)c1	i	i	10.8*	i	i	i	i	i	i
COc1cc(C2CC(c3ccccc3)=NN2c2ccccc2)ccc1OCC(=O)O (configuration not stated)	i	i	i	i	i	nt	nt	nt	nt
Cc1cccc(NC(=O)CNC(=O)C23CC4CC(CC(Cl)(C4)C2)C3)n1	i	i	i	i	i	nt	nt	nt	nt
O=C(c1ccccc1Sc1ccccc1[N+](=O)[O-])N1CCCCC1	i	i	i	i	i	nt	nt	nt	nt
CC(Oc1ccc(F)cc1)C(=O)Nc1ccccc1N1CCCCC1 (configuration not stated)	i	i	12.2*	i	i	i	i	i	i
O=C(OCC(=O)N1CCN(c2ccccc2)CC1)c1ccc(O)cc1O	i	i	i	i	i	nt	nt	nt	nt
CCCCN1CC[C@H]2C=CC[C@@H](C(=O)Nc3ccc(Cl)cc3Cl)[C@H]2C1=O	i	i	6.9*	i	i	i	i	i	i
OCc1cn(-c2ccccc2)nc1-c1ccc2c(c1)OCCO2	i	i	39.1*	i	i	21.4%*	i	i	i
CC(C)N(C(C)C)S(=O)(=O)c1ccc(Cl)nc1	i	i	7.69*	i	i	i	i	i	i
CCn1c(=S)[nH]c2cc(C(=O)OC)ccc2c1=O	i	i	8.08*	i	i	i	i	i	i
Cc1nn(C)cc1C(C)NC(=O)c1cc(COc2ccc(F)c(F)c2)on1 (configuration not stated)	i	i	i	i	i	nt	nt	nt	nt
